The nature of data set [1]: Cytotoxicity against human MT4 cells after 96 hrs by MTT method. The class given is cell-based. In outline: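 Exponentially growing MT-4 cells (CD4+ T-cells carrying integrated HTLV-1) seeded at 1×10^5 cells/mL in RPMI-1640 with 10% FCS, penicillin and streptomycin, with or without serial compound dilutions; 96 h at 37 °C, humidified 5% CO2. Viability by MTT; value = concentration reducing proliferation by 50%, untreated controls undergoing at least three rounds of multiplication.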

Data set [2] deals with Bovine viral diarrhea virus 1. The experiment in a line: Antiviral activity against BVDV in MDBK cells assessed as inhibition of virus-induced cytopathogenicity after 2 to 3 days by MTT method. The settings on record: Bovine viral diarrhea virus isolates and strains. The class given is functional, organism-based. In a few lines: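 MDBK cells seeded 2.5×10^4 cells/well, grown overnight to confluence at 37 °C, 5% CO2; infected at moi 0.01 in serum-free medium; after 1 h, MEM Earle's with 1% inactivated FCS ± serial compound dilutions (DMSO stock diluted in medium) added. Viability read by MTT after 2-3 days at 37 °C; EC50 = 50% protection from cytopathogenicity; mean of three determinations.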
(Cytopathic effects are the visible damage that an infection or toxin causes in cultured cells.)

In data set [3] the test system is Human immunodeficiency virus 1. The experiment in a line: Antiviral activity against HIV1 in MT4 cells by plaque reduction assay. The settings on record: Human immunodeficiency virus 1, MT4. The class given is functional, organism-based.
Data set [4] deals with Reovirus sp. The experiment in a line: Antiviral activity against Reovirus. Format: functional, organism-based.
Data set [5] in a line: Cytotoxicity against Vero 76 cells after 48 to 120 hrs by MTT method. Format: cell-based. The settings on record: chlorocebus sabaeus.
Data set [6] is described as follows: Cytotoxicity against BHK1 cells after 48 to 120 hrs by MTT method. The class given is cell-based, Mesocricetus auratus. Conditions: hamster. In outline:
(§1)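 Cells placed in maintenance medium at initial 1×10^6 (BHK) or 6×10^5 (MDBK) cells/mL, with or without serial compound dilutions, run in parallel with antiviral tests. Viability by MTT after 48–120 h at 37 °C, humidified 5% CO2; CC50 = concentration reducing mock-infected cell viability by 50%; mean of three determinations.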
On the technique in general: Tetrazolium dyes change colour on reduction, which living cells bring about.

In data set [7] the test system is Respiratory syncytial virus. Briefly: Antiviral activity against RSV. Format: functional, organism-based.
Data set [8] has as its system Yellow fever virus. Briefly: Antiviral activity against YFV in BHK1 cells assessed as inhibition of virus-induced cytopathogenicity after 2 to 3 days by MTT method. The class given is functional, organism-based.
For data set [9], the system named is Coxsackievirus B2. The experiment in a line: Antiviral activity against CVB2 in Vero 76 cells after 3 days by plaque reduction assay. Format: functional, organism-based. Conditions: Enterovirus B, 72 h. In outline: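 Vero 76 cells seeded 2×10^5 cells/well, confluent overnight; infected to give 50-100 PFU/well; unadsorbed virus removed, then DMEM with 1% inactivated FCS and 0.75% methyl cellulose ± serial dilutions added. After 3 days at 37 °C, fixed and stained with 50% ethanol/0.8% crystal violet in PBS; plaques counted; EC50 by linear regression.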
(Plaque reduction counts the foci of infection that form in a cell layer.)

The test system of data set [10] is Vesicular stomatitis virus. Briefly: Antiviral activity against VSV. The class given is functional, organism-based.
Data set [11] in a line: Cytotoxicity against MDBK cells after 48 to 120 hrs by MTT method. The class given is cell-based, Bos taurus. The settings on record: cattle. In a few lines: as §1
In data set [12] the test system is Enterovirus C. Briefly: Antiviral activity against Poliovirus Sb1 in Vero 76 cells after 2 days by plaque reduction assay. The class given is functional, organism-based. Conditions: 48 h. In a few lines:
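Vero 76 monolayers (2×10^5 cells/well, grown overnight) infected with Sabin strain at 50-100 PFU/well. Unabsorbed virus removed, then DMEM with 1% inactivated FCS and 0.75% methyl cellulose added, with or without serial compound dilutions (100 mM DMSO stock diluted in medium). Held 2 days at 37 °C, then fixed and stained with ethanol/crystal violet and plaques counted. EC50 (50% plaque reduction) by linear regression; mean of three determinations.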

The record followed here is ChEMBL document CHEMBL1146386, “Design, synthesis, and preliminary in vitro and in silico antiviral activity of [4,7]phenantrolines and 1-oxo-1,4-dihydro-[4,7]phenantrolines against single-stranded positive-sense RNA genome viruses” (Bioorg Med Chem, 2007).

Structures are written as SMILES. Active and inactive are the calls of the source. The rule behind the calls is not given here.

The CC50 is the concentration giving 50% cytotoxicity. High values mean better tolerance by the cells, low ones harm at low concentration. The term EC50 denotes the concentration giving half of the maximal effect. `c1cnc2ccc3ncccc3c2c1` showed a CC50 at 96 h in [1] of 61 µM. Further, the concentration for a half-maximal effect (EC50) in data set [2] was 17 µM; in data set [3] it was greater than 61 µM; in data set [8], greater than 100 µM; in data set [9], greater than 80 µM; in data set [12] it was greater than 80 µM. Further, the outcome in [4], in data set [7] and in data set [10] was inactive. The results for the cytotoxic concentration (CC50) in data set [5], in [6] and in data set [11] were 80 µM, greater than 100 µM and greater than 100 µM, respectively.

For the compound `CCOC(=O)c1c[nH]c2c(Cl)c(Cl)c3ncccc3c2c1=O`, it took 32 µM to reach half-maximal cytotoxicity in data set [1] (CC50 at 96 h). For the same compound, the EC50 in [2] was 35 µM; in [3] it was greater than 32 µM; in data set [8] it was greater than 25 µM; in data set [9] it was greater than 90 µM; in data set [12] it was greater than 90 µM. Further, the result in [4], in [7] and in [10] was inactive. The figures for the half-maximal cytotoxic concentration (CC50) in data set [5], in data set [6] and in [11] were 90 µM, 25 µM and greater than 100 µM, respectively.

`CCOc1ccnc2ccc3ncccc3c12` came in with a CC50 at 96 h in [1] of 56 µM. Besides, the EC50 in data set [2] was 6 µM; in data set [3], greater than 56 µM; in [8], greater than 35 µM; in data set [9], 5 µM; in data set [12], 17 µM. Besides, the outcome in data set [4], in [7] and in data set [10] was inactive. The CC50 in [5] amounted to 80 µM; in data set [6], 35 µM; in data set [11], 64 µM.

In turn, `Nc1ccnc2ccc3ncccc3c12` registered a CC50 at 96 h in data set [1] of 50 µM. Further, the EC50 is 9 µM in data set [2]; greater than 50 µM in [3]; greater than 100 µM in [8]; greater than 90 µM in data set [9]; greater than 90 µM in data set [12]. Besides, the result in data set [4], in data set [7] and in data set [10] was inactive. Moreover, the 50% cytotoxic concentration (CC50) in [5] is 90 µM; in data set [6], greater than 100 µM; in data set [11] it was 63 µM.

In data set [1], `Clc1c(Cl)c2ncccc2c2cccnc12` came in with a CC50 at 96 h of 24 µM. For the same compound, the EC50 in data set [2] was 16 µM; in data set [3] it was greater than 24 µM; in [8], greater than 100 µM; in data set [9], 11 µM; in data set [12], 6 µM. Also, the outcome in data set [4], in [7] and in data set [10] was inactive. Also, the half-maximal cytotoxic concentration (CC50) in [5] is 25 µM; in [6], greater than 100 µM; in [11], greater than 100 µM.

In turn, `CCOc1ccnc2c(Cl)c(Cl)c3ncccc3c12` showed a CC50 at 96 h in [1] greater than 100 µM. Moreover, the half-maximal effective concentration (EC50) in [2] was 25 µM; in [3] it was greater than 100 µM; in data set [8] it was greater than 25 µM; in data set [9], 2 µM; in data set [12], 11 µM. Also, the result in data set [4], in [7] and in data set [10] was inactive. Also, the CC50 in [5] turned out to be 75 µM; in [6] it was 25 µM; in [11] it was 64 µM.

In the case of `O=c1cc[nH]c2c(Cl)c(Cl)c3ncccc3c12`, in data set [1], the half-maximal cytotoxic concentration (CC50) at 96 h was 47 µM. Further, the EC50 is 16 µM in [2]; greater than 47 µM in data set [3]; greater than 100 µM in data set [8]; greater than 80 µM in data set [9]; greater than 80 µM in data set [12]. For the same compound, the outcome in [4], in data set [7] and in data set [10] was inactive. Besides, the CC50 in data set [5] is 80 µM; in data set [6], greater than 100 µM; in data set [11], greater than 100 µM.

For `O=c1cc[nH]c2ccc3ncccc3c12`, the cytotoxic concentration (CC50) at 96 h in data set [1] was greater than 100 µM. The EC50 in data set [2] was 95 µM; in data set [3] it was greater than 100 µM; in data set [8], greater than 66 µM; in data set [9], greater than 100 µM; in data set [12], greater than 100 µM. Further, the result in [4], in data set [7] and in [10] was inactive. In addition, the CC50 in data set [5] was greater than 100 µM; in data set [6] it was 66 µM; in [11] it was greater than 100 µM.

The compound `O=C(O)c1c[nH]c2c(Cl)c(Cl)c3ncccc3c2c1=O` yielded a half-maximal cytotoxic concentration (CC50) at 96 h in data set [1] greater than 100 µM. For the same compound, the EC50 in data set [2] is greater than 100 µM; in data set [3], greater than 100 µM; in data set [8], greater than 23 µM; in data set [9], greater than 100 µM; in [12], 85 µM. Moreover, the result in data set [4], in data set [7] and in data set [10] was inactive. For the same compound, the figures for the cytotoxic concentration (CC50) in [5], in data set [6] and in data set [11] were 100 µM, 23 µM and greater than 100 µM, respectively.

In the case of `Nc1ccnc2c(Cl)c(Cl)c3ncccc3c12`, the CC50 at 96 h in [1] worked out at 7.2 µM. In addition, the concentration for a half-maximal effect (EC50) is no less than 24 µM in [2]; greater than 7.2 µM in data set [3]; greater than 11 µM in data set [8]; 2 µM in [9]; 14 µM in data set [12]. The result in [4], in data set [7] and in data set [10] was inactive. The CC50 was 40 µM in [5], 11 µM in data set [6] and 24 µM in data set [11].

`CC(=O)Nc1ccnc2c(Cl)c(Cl)c3ncccc3c12` had a CC50 at 96 h in data set [1] of 13 µM. In addition, the EC50 in data set [2] is 22 µM; in data set [3], greater than 13 µM; in data set [8] it was greater than 18 µM; in [9], 2 µM; in data set [12], 21 µM. For the same compound, the outcome in [4], in data set [7] and in data set [10] was inactive. In addition, the values for the 50% cytotoxic concentration (CC50) in data set [5], in [6] and in data set [11] were 50 µM, 18 µM and 32 µM, respectively.

For `Clc1c(Cl)c2nccc(Cl)c2c2cccnc12`, in data set [1], the CC50 at 96 h was 6.4 µM. In addition, the EC50 in data set [2] is greater than 54 µM; in data set [3], greater than 6.4 µM; in data set [8] it was greater than 100 µM; in [9], greater than 100 µM; in data set [12], greater than 100 µM. The result in [4], in data set [7] and in [10] was inactive. In addition, the CC50 was greater than 100 µM in data set [5], greater than 100 µM in [6] and 54 µM in data set [11].
